Test results from ChEMBL document CHEMBL5376013, “Design, synthesis and biological evaluation of novel morpholinopyrimidine-5-carbonitrile derivatives as dual PI3K/mTOR inhibitors” (RSC Med Chem, 2024).

How the values were obtained:
Format in all cases: functional
Details in all cases: read-out: GI
HOP-92 = test: Antitumor activity against human HOP-92 cells assessed as growth inhibition at 10 uM relative to control
Outline: (§1)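 After drug addition, plates were incubated 48 h at 37 °C under 5% CO2. Adherent cells were fixed with cold TCA (10% final, 60 min, 4 °C) and suspension cells with 16% final TCA. Staining used 0.4% SRB in 1% acetic acid, solubilized in 10 mM trizma, read at A515. Percent growth was calculated from time-zero, control and treated absorbances.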

SNB-19 = test: Antitumor activity against human SNB-19 cells assessed as growth inhibition at 10 uM relative to control
Outline: (§2)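 Drug exposure 48 h at 37 °C, 5% CO2. Adherent cells fixed with cold TCA (10% final), suspension cells with TCA (16% final). Stained with 0.4% SRB in 1% acetic acid, dissolved in 10 mM Tris, A515. Growth relative to time-zero and untreated control.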

MDA-MB-435 = test: Antitumor activity against human MDA-MB-435 cells assessed as growth inhibition at 10 uM relative to control; outline: as §1
SF-268 = test: Antitumor activity against human SF-268 cells assessed as growth inhibition at 10 uM relative to control; outline: as §1
UO-31 = test: Antitumor activity against human UO-31 cells assessed as growth inhibition at 10 uM relative to control; outline: as §2
LOX IMVI = test: Antitumor activity against human LOX IMVI cells assessed as growth inhibition at 10 uM relative to control; outline: as §1
M14 = test: Antitumor activity against human M14 cells assessed as growth inhibition at 10 uM relative to control; outline: as §1
786-0 = test: Antitumor activity against human 786-0 cells assessed as growth inhibition at 10 uM relative to control; outline: as §1
BT-549 = test: Antitumor activity against human BT-549 cells assessed as growth inhibition at 10 uM relative to control; outline: as §1
IGROV-1 = test: Antitumor activity against human IGROV-1 cells assessed as growth inhibition at 10 uM relative to control; outline: as §1
EKVX = test: Antitumor activity against human EKVX cells assessed as growth inhibition at 10 uM relative to control; outline: as §1
RXF 393 = test: Antitumor activity against human RXF 393 cells assessed as growth inhibition at 10 uM relative to control; outline: as §1
SNB-75 = test: Antitumor activity against human SNB-75 cells assessed as growth inhibition at 10 uM relative to control; outline: as §2
COLO 205 = test: Antitumor activity against human COLO 205 cells assessed as growth inhibition at 10 uM relative to control; outline: as §1
HCT-116 = test: Antitumor activity against human HCT-116 cells assessed as growth inhibition at 10 uM relative to control; outline: as §1
PC-3 = test: Antitumor activity against human PC-3 cells assessed as growth inhibition at 10 uM relative to control; outline: as §1
SR = test: Antitumor activity against human SR cells assessed as growth inhibition at 10 uM relative to control; outline: as §2
T47D = test: Antitumor activity against human T47D cells assessed as growth inhibition at 10 uM relative to control; outline: as §2
A498 = test: Antitumor activity against human A498 cells assessed as growth inhibition at 10 uM relative to control; outline: as §1
SF-539 = test: Antitumor activity against human SF-539 cells assessed as growth inhibition at 10 uM relative to control; outline: as §1
NCI/ADR-RES = test: Antitumor activity against human NCI-ADR-RES cells assessed as growth inhibition at 10 uM relative to control; outline: as §1
U-251 = test: Antitumor activity against human U-251 cells assessed as growth inhibition at 10 uM relative to control; outline: as §2
ACHN = test: Antitumor activity against human ACHN cells assessed as growth inhibition at 10 uM relative to control; outline: as §1
HOP-62 = test: Antitumor activity against human HOP-62 cells assessed as growth inhibition at 10 uM relative to control; outline: as §1
NCI-H522 = test: Antitumor activity against human NCI-H522 cells assessed as growth inhibition at 10 uM relative to control; outline: as §1
MOLT-4 = test: Antitumor activity against human MOLT-4 cells assessed as growth inhibition at 10 uM relative to control; outline: as §1
NCI-H226 = test: Antitumor activity against human NCI-H226 cells assessed as growth inhibition at 10 uM relative to control; outline: as §1
SF-295 = test: Antitumor activity against human SF-295 cells assessed as growth inhibition at 10 uM relative to control; outline: as §1
RPMI-8226 = test: Antitumor activity against human RPMI-8226 cells assessed as growth inhibition at 10 uM relative to control; outline: as §1
DU-145 = test: Antitumor activity against human DU-145 cells assessed as growth inhibition at 10 uM relative to control; outline: as §1
K562 = test: Antitumor activity against human K562 cells assessed as growth inhibition at 10 uM relative to control; outline: as §1
Malme-3M = test: Antitumor activity against human Malme-3M cells assessed as growth inhibition at 10 uM relative to control; outline: as §1
NCI-H23 = test: Antitumor activity against human NCI-H23 cells assessed as growth inhibition at 10 uM relative to control; outline: as §1
MDA-MB-468 = test: Antitumor activity against human MDA-MB-468 cells assessed as growth inhibition at 10 uM relative to control; outline: as §1
OVCAR-3 = test: Antitumor activity against human OVCAR-3 cells assessed as growth inhibition at 10 uM relative to control; outline: as §1
SW-620 = test: Antitumor activity against human SW-620 cells assessed as growth inhibition at 10 uM relative to control; outline: as §2
KM12 = test: Antitumor activity against human KM12 cells assessed as growth inhibition at 10 uM relative to control; outline: as §1
HCC 2998 = test: Antitumor activity against human HCC 2998 cells assessed as growth inhibition at 10 uM relative to control; outline: as §1
SK-MEL-5 = test: Antitumor activity against human SK-MEL-5 cells assessed as growth inhibition at 10 uM relative to control; outline: as §2
Hs-578T = test: Antitumor activity against human Hs-578T cells assessed as growth inhibition at 10 uM relative to control; outline: as §1
CCRF-CEM = test: Antitumor activity against human CCRF-CEM cells assessed as growth inhibition at 10 uM relative to control; outline: as §1
MDA-MB-231 = test: Antitumor activity against human MDA-MB-231 cells assessed as growth inhibition at 10 uM relative to control; outline: as §1
NCI-H322M = test: Antitumor activity against human NCI-H322M cells assessed as growth inhibition at 10 uM relative to control; outline: as §1
OVCAR-8 = test: Antitumor activity against human OVCAR-8 cells assessed as growth inhibition at 10 uM relative to control; outline: as §1
SK-MEL-28 = test: Antitumor activity against human SK-MEL-28 cells assessed as growth inhibition at 10 uM relative to control; outline: as §2
HL-60 = test: Antitumor activity against human HL-60 cells assessed as growth inhibition at 10 uM relative to control; outline: as §1

**Q.** Which results are given for `CSc1nc(O)c(C#N)c(-c2ccc(Cl)cc2)n1`?
**A.** inhibition of growth at 10 µM (HOP-92): 24.7%; inhibition of growth at 10 µM (SNB-19): < 1%; inhibition of growth at 10 µM (MDA-MB-435): < 1%; inhibition of growth at 10 µM (SF-268): < 1%; inhibition of growth at 10 µM (UO-31): < 1%; inhibition of growth at 10 µM (LOX IMVI): < 1%; inhibition of growth at 10 µM (M14): < 1%; inhibition of growth at 10 µM (786-0): < 1%; inhibition of growth at 10 µM (BT-549): < 1%; inhibition of growth at 10 µM (IGROV-1): < 1%; inhibition of growth at 10 µM (EKVX): < 1%; inhibition of growth at 10 µM (RXF 393): < 1%; inhibition of growth at 10 µM (SNB-75): 11.3%; inhibition of growth at 10 µM (COLO 205): < 1%; inhibition of growth at 10 µM (HCT-116): < 1%; inhibition of growth at 10 µM (PC-3): < 1%; inhibition of growth at 10 µM (SR): < 1%; inhibition of growth at 10 µM (T47D): < 1%; inhibition of growth at 10 µM (A498): < 1%; inhibition of growth at 10 µM (SF-539): < 1%; inhibition of growth at 10 µM (NCI/ADR-RES): < 1%; inhibition of growth at 10 µM (U-251): < 1%; inhibition of growth at 10 µM (ACHN): < 1%; inhibition of growth at 10 µM (HOP-62): < 1%; inhibition of growth at 10 µM (NCI-H522): < 1%; inhibition of growth at 10 µM (MOLT-4): < 1%; inhibition of growth at 10 µM (NCI-H226): < 1%; inhibition of growth at 10 µM (SF-295): < 1%; inhibition of growth at 10 µM (RPMI-8226): < 1%; inhibition of growth at 10 µM (DU-145): < 1%; inhibition of growth at 10 µM (K562): < 1%; inhibition of growth at 10 µM (Malme-3M): < 1%; inhibition of growth at 10 µM (NCI-H23): < 1%; inhibition of growth at 10 µM (MDA-MB-468): < 1%; inhibition of growth at 10 µM (OVCAR-3): < 1%; inhibition of growth at 10 µM (SW-620): < 1%; inhibition of growth at 10 µM (KM12): < 1%; inhibition of growth at 10 µM (HCC 2998): < 1%; inhibition of growth at 10 µM (SK-MEL-5): < 1%; inhibition of growth at 10 µM (Hs-578T): < 1%; inhibition of growth at 10 µM (CCRF-CEM): < 1%; inhibition of growth at 10 µM (MDA-MB-231): < 1%; inhibition of growth at 10 µM (NCI-H322M): < 1%; inhibition of growth at 10 µM (OVCAR-8): < 1%; inhibition of growth at 10 µM (SK-MEL-28): < 1%; inhibition of growth at 10 µM (HL-60): < 1%

**Q.** What does the source list for `N#Cc1c(-c2ccc(Cl)cc2)[nH]c(=S)[nH]c1=O`?
**A.** inhibition of growth at 10 µM (HOP-92): < 1%; inhibition of growth at 10 µM (SNB-19): < 1%; inhibition of growth at 10 µM (MDA-MB-435): < 1%; inhibition of growth at 10 µM (SF-268): < 1%; inhibition of growth at 10 µM (UO-31): 10.2%; inhibition of growth at 10 µM (LOX IMVI): < 1%; inhibition of growth at 10 µM (M14): < 1%; inhibition of growth at 10 µM (786-0): < 1%; inhibition of growth at 10 µM (BT-549): < 1%; inhibition of growth at 10 µM (IGROV-1): < 1%; inhibition of growth at 10 µM (EKVX): < 1%; inhibition of growth at 10 µM (RXF 393): < 1%; inhibition of growth at 10 µM (SNB-75): 14.7%; inhibition of growth at 10 µM (COLO 205): < 1%; inhibition of growth at 10 µM (HCT-116): < 1%; inhibition of growth at 10 µM (PC-3): < 1%; inhibition of growth at 10 µM (SR): < 1%; inhibition of growth at 10 µM (T47D): < 1%; inhibition of growth at 10 µM (A498): < 1%; inhibition of growth at 10 µM (SF-539): < 1%; inhibition of growth at 10 µM (NCI/ADR-RES): < 1%; inhibition of growth at 10 µM (U-251): < 1%; inhibition of growth at 10 µM (ACHN): < 1%; inhibition of growth at 10 µM (HOP-62): < 1%; inhibition of growth at 10 µM (NCI-H522): < 1%; inhibition of growth at 10 µM (MOLT-4): < 1%; inhibition of growth at 10 µM (NCI-H226): < 1%; inhibition of growth at 10 µM (SF-295): < 1%; inhibition of growth at 10 µM (RPMI-8226): < 1%; inhibition of growth at 10 µM (DU-145): < 1%; inhibition of growth at 10 µM (K562): < 1%; inhibition of growth at 10 µM (Malme-3M): < 1%; inhibition of growth at 10 µM (NCI-H23): < 1%; inhibition of growth at 10 µM (MDA-MB-468): < 1%; inhibition of growth at 10 µM (OVCAR-3): < 1%; inhibition of growth at 10 µM (SW-620): < 1%; inhibition of growth at 10 µM (KM12): < 1%; inhibition of growth at 10 µM (HCC 2998): < 1%; inhibition of growth at 10 µM (SK-MEL-5): < 1%; inhibition of growth at 10 µM (Hs-578T): < 1%; inhibition of growth at 10 µM (CCRF-CEM): < 1%; inhibition of growth at 10 µM (MDA-MB-231): < 1%; inhibition of growth at 10 µM (NCI-H322M): < 1%; inhibition of growth at 10 µM (OVCAR-8): < 1%; inhibition of growth at 10 µM (SK-MEL-28): < 1%; inhibition of growth at 10 µM (HL-60): < 1%
